The values below come from ChEMBL document CHEMBL5705901, “Exploiting selective BCL-2 family inhibitors to dissect cell survival dependencies and define improved strategies for cancer therapy” (Sci Transl Med, 2015).

Usually TGI stands for the reduction of tumour growth relative to the control group.

The test system of data set [1] is NCI-H358. As to the kind of experiment: Antitumor activity against human NCI-H358 cells xenografted in iv dosed SCID mouse assessed as maximum tumor growth inhibition relative to control. The data set is classed as functional.
In data set [2] the test system is A549. As to the kind of experiment: Antitumor activity against 3 times passaged human A549 cells xenografted in iv dosed SCID mouse assessed as maximum tumor growth inhibition relative to control. It is filed as functional. Background: A xenograft is tissue or cells of one species grown in another, often human tumour cells in immunodeficient mice.
In data set [3] the test system is MDA-MB-231. As to the kind of experiment: Antitumor activity against LC3 positive human MDA-MB-231 cells xenografted in SCID mouse assessed as maximum tumor growth inhibition at 7.5 mg/kg, iv administered as single dose relative to control. The data set is classed as functional. As to conditions: read-out: TGI. In outline:
(§1)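 MDA-MB-231 LC3 metastatic breast cancer xenograft, 10 mice per group, with a vehicle control. Dosing: oral agent 25 mg/kg daily for 14 days; docetaxel 7.5 mg/kg iv once; combination gives both regimens. Mean tumor volumes tracked. TGImax = 100(1 − Tv/Cv) from mean treated vs control volumes. TGD = 100(T/C − 1) from median times to reach 1 cm3.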

The subject of data set [4] is NCI-H358. As to the kind of experiment: Antitumor activity against human NCI-H358 cells xenografted in iv dosed SCID mouse assessed as tumor growth delay relative to control. It is filed as functional. Put shortly: (§2)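 Tumor volume-based endpoints. TGD = 100(T/C − 1), where T and C are the median times for the treated and control groups to reach 1 cm3. Groups were five mice for NCI-H747 and OVCAR-5 and eight for NCI-H358. Docetaxel was given intravenously and the test agent orally.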

Data set [5] is described as follows: Toxicity in iv dosed SCID mouse assessed as tolerance. The settings on record: in vivo. The data set is classed as organism-based.
Data set [6] has as its system OVCAR-5. As to the kind of experiment: Antitumor activity against human OVCAR-5 xenografted in iv dosed SCID mouse assessed as tumor growth delay relative to control. It is filed as functional. In outline:
as §2

A short description of data set [7]: Toxicity in Sprague-Dawley rat assessed as inhibition of granulopoiesis by measuring reduction in neutrophil count at 5 mg/kg, iv administered once and measured on day 6 by microscopic analysis relative to control. More on the design: scale not given: the % may be the effect or the level left. It is filed as organism-based. The settings on record: in vivo, 144 h, time 6 day. Put shortly: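 Male Sprague-Dawley rats, n = 10 per group: docetaxel 5 mg/kg i.v. once, or oral inhibitor daily for 5 days (30, 50 or 7 mg/kg depending on agent), alone or combined with docetaxel, against vehicles. Total neutrophil and platelet counts in blood collected on day 6; Tukey-Kramer test versus vehicle.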

The subject of data set [8] is NCI-H747. As to the kind of experiment: Antitumor activity against human NCI-H747 cells xenografted in iv dosed SCID-bg mouse assessed as tumor growth delay relative to control. It is filed as functional. In outline:
as §2

In data set [9] the test system is EBC-1. As to the kind of experiment: Antitumor activity against human EBC-1 cells xenografted in iv dosed SCID-bg mouse assessed as tumor growth delay relative to control. It is filed as functional.
Data set [10] relates to EBC-1. As to the kind of experiment: Antitumor activity against human EBC-1 cells xenografted in iv dosed SCID-bg mouse assessed as maximum tumor growth inhibition relative to control. It is filed as functional.
For data set [11], the system named is A549. As to the kind of experiment: Antitumor activity against 3 times passaged human A549 cells xenografted in iv dosed SCID mouse assessed as tumor growth delay relative to control. It is filed as functional.
Data set [12] concerns NCI-H1650. As to the kind of experiment: Antitumor activity against human NCI-H1650 cells xenografted in SCID-bg mouse assessed as tumor growth delay at 7.5 mg/kg, iv administered as single dose relative to control. The data set is classed as functional. Put shortly: (§3)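 NCI-H1650 NSCLC xenografts, ten mice per group. Arms: vehicle; docetaxel iv once at 7.5 mg/kg; oral agent daily for 14 days at 25 mg/kg; and the two combined. TGImax = 100(1 − Tv/Cv) from mean volumes. TGD = 100(T/C − 1) from median times to reach 1 cm3.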

Data set [13] can be described thus: Toxicity in iv dosed SCID-bg mouse assessed as tolerance. As to conditions: in vivo. The data set is classed as organism-based.
Data set [14] has as its system MDA-MB-231. As to the kind of experiment: Antitumor activity against LC3 positive human MDA-MB-231 cells xenografted in SCID mouse assessed as tumor growth delay at 7.5 mg/kg, iv administered as single dose relative to control. It is filed as functional. Put shortly:
as §1

Data set [15] is described as follows: Toxicity in iv dosed SCID mouse assessed as body weight loss relative to control. The data set is classed as organism-based. The settings on record: in vivo.
Data set [16] in a line: Toxicity in iv dosed SCID-bg mouse assessed as body weight loss relative to control. The data set is classed as organism-based. As to conditions: in vivo.
In data set [17] the test system is NCI-H1650. As to the kind of experiment: Antitumor activity against human NCI-H1650 cells xenografted in SCID-bg mouse assessed as maximum tumor growth inhibition at 7.5 mg/kg, iv administered as single dose relative to control. The data set is classed as functional. The settings on record: read-out: TGI. In outline:
as §3

The subject of data set [18] is OVCAR-5. As to the kind of experiment: Antitumor activity against human OVCAR-5 xenografted in iv dosed SCID mouse assessed as maximum tumor growth inhibition relative to control. The data set is classed as functional.
The subject of data set [19] is NCI-H747. As to the kind of experiment: Antitumor activity against human NCI-H747 cells xenografted in iv dosed SCID-bg mouse assessed as maximum tumor growth inhibition relative to control. It is filed as functional.

On to `CC(=O)O[C@@]12CO[C@@H]1C[C@H](O)[C@@]1(C)C(=O)[C@H](O)C3=C(C)[C@@H](OC(=O)[C@H](O)[C@@H](NC(=O)OC(C)(C)C)c4ccccc4)C[C@@](O)([C@@H](OC(=O)c4ccccc4)[C@H]21)C3(C)C` [DOCETAXEL ANHYDROUS], for which the TGI with NCI-H358 [1] was 58%; in the data set on A549 [2], 71%; with EBC-1 [10], 76%; in the data set with OVCAR-5 [18], 39%; with NCI-H747 [19] it was 52%. Also, the values for the inhibition in vivo at 7.5 mg/kg in the data set on MDA-MB-231 [3] and in the data set with NCI-H1650 [17] were 73% and 82%, respectively. Further, the Activity with NCI-H358 [4] was 47%; in data set [5], “Non-Toxic”; in the data set with OVCAR-5 [6], 54%; in [7], 61%; with NCI-H747 [8] it was 113%; with EBC-1 [9] it was 44%. The Activity with A549 [11] was 108%; with NCI-H1650 [12], 52%; in data set [13], “Non-Toxic”; with MDA-MB-231 [14], 82%; in data set [15] it was below 9%; in data set [16], below 9%.
